These results are taken from ChEMBL document CHEMBL1122024, “Quantitative structure-inhibitory activity relationships of phenols and fatty acids for Bacillus subtilis spore germination” (J Med Chem, 1982).

Each structure is given as a SMILES string.

As a reminder, the pKa is the negative logarithm of the acid dissociation constant. Lower therefore signals a stronger acid or weaker base. What is called logD is lipophilicity at a set pH, counting ionised and neutral species. A lower logD goes with a more hydrophilic compound. As usually defined, the logP is a log measure of how a compound divides between an organic and an aqueous phase.

Series [1] deals with Bacillus subtilis. Nature of the series: microbe, parasite or virus in culture. Type of series: functional, organism-based. Particulars: read-out: I50; call rule not given here.
Series [2] is described as follows: physchem.
Series [3] concerns Bacillus subtilis. The class given is functional.
Series [4] in a line: Distribution coefficient (log D) was determined at pH 7.2.
The test system of series [5] is Bacillus subtilis. Nature of the series: Inhibitory activity on germination of Bacillus subtilis PCI219 spores was determined; No inhibition at 5e-2M. The class given is functional, organism-based. A digest of the protocol:
(§1)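 Unheated B. subtilis PCI219 spores (about 2.2×10^8 cells per mL) were incubated with the test compound in 0.1 mM L-alanine germinant and 0.05 M phosphate buffer, pH 7.2, at 37 °C. Germination was followed as the decrease in absorbance at 650 nm. The rate was taken as the slope of the steepest linear portion and compared with an inhibitor-free control.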

For series [6], the system named is Bacillus subtilis.
Series [7] deals with Bacillus subtilis. Kind of series: Inhibitory activity on germination of Bacillus subtilis PCI219 spores was determined; No inhibition at 5*10e-2 M. Type of series: functional, organism-based. A digest of the protocol: as §1
Series [8] can be described thus: physchem. Particulars: octanol/water.
Series [9] can be described thus: Dissociation constant was determined spectrophotometrically; Experiment 1. Type of series: physicochemical.

For `O=[N+]([O-])c1cccc(O)c1` [3-NITRO-PHENOL], the IC50 in series [1] came out at 901 µM. The pKa in [2] was determined as 8.4. The “Log 1/I50” value in series [3] was 3.05 1/M. The compound further displayed a log distribution coefficient (logD) in series [4] of 1.97.
Regarding `Nc1ccc(O)cc1` [4-AMINOPHENOL], the pKa in [2] stood at 10.3. In [5], the I50 entry is reported as “No inhibition”. Also, the “Log 1/I50” value in series [6] was “No inhibition”.
On to `O=C(O)c1ccc(O)cc1` [PARABEN], for which, in series [7], the I50 entry is “Not Active”. For the same compound, the lipophilicity (logP) in series [8] is 1.57. The same compound showed a pKa in [9] of 9.4.
